Experimental data pooled from the literature.
Each line is one published result; the experiments were not run side by side. pIC50: −log10 of the molar value.
Read-out: cell growth or viability

The pIC50 of `CC(=O)c1sc(=NN=C(C)c2c(O)c3ccccc3oc2=O)[nH]c1C` is reported as less than 4.00 (human Skin fibroblast; MTT; 48 h).
With `O=C(N/N=C/c1c(O)ccc2ccccc12)c1cc(-c2ccc3ccccc3c2)n[nH]1` the pIC50 was 5.10 (WM278; MTS; 48 h).
The pIC50 of `CC(C)C[C@H](NC(=O)[C@H](Cc1ccccc1)NC(=O)c1cnccn1)B(O)O` is reported as 7.74 (T84; ATP luminescence).
With `Cn1ncnc1[C@H]1c2n[nH]c(=O)c3cc(F)cc(c23)N[C@@H]1c1ccc(F)cc1` the pIC50 was 8.43 (MB002; 7 days).
The pIC50 of `CC(=NN=c1sc(N=Nc2ccccc2)c(C)n1C)c1c(O)c2ccccc2oc1=O` is reported as less than 4.00 (human Skin fibroblast; MTT; 48 h).
`Oc1ccc(Nc2nc(-c3ccc(Cl)cc3)cs2)cc1` gave a pIC50 of 4.63 (WM278; MTS; 72 h).
`CN1CCN(CCOc2cc(OC3CCOCC3)c3c(Nc4c(Cl)ccc5c4OCO5)ncnc3c2)CC1` gave a pIC50 of less than 5.00 (HD-MB03; 7 days).
`CC(=NN=c1scc(-c2ccccc2)n1C)c1c(O)c2ccccc2oc1=O` has a pIC50 of less than 4.00 (human Skin fibroblast; MTT; 48 h).
`COc1cc(Nc2nccc(-c3cnn4nc(OC)ccc34)n2)cc(C(F)(F)F)c1` has a pIC50 of 5.89 (T84; ATP luminescence).
`CC1(C)CCC(CN2CCN(c3ccc(C(=O)NS(=O)(=O)c4ccc(NCC5CCOCC5)c([N+](=O)[O-])c4)c(Oc4cnc5[nH]ccc5c4)c3)CC2)=C(c2ccc(Cl)cc2)C1` gave a pIC50 of less than 5.00 (MB002; 7 days).
